KCNK3 inh: human KCNK3 channel inhibitors, primary screen, CHO cells, FluxOR thallium flux, B-score; Potassium channel subfamily K member 3 (Homo sapiens), O14649; hit rate 0.84% among 340,000; FluxOR fluorescence; active compounds read low; B-score at 10 µM; AID 602410, 2012;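 active = B-score under library mean minus 4 SD, starting fluorescence ratio at most library mean plus 5 SD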;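 also: more negative B-score means stronger inhibition of thallium flux through KCNK3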
Target sequence (O14649 whole entry, looked up): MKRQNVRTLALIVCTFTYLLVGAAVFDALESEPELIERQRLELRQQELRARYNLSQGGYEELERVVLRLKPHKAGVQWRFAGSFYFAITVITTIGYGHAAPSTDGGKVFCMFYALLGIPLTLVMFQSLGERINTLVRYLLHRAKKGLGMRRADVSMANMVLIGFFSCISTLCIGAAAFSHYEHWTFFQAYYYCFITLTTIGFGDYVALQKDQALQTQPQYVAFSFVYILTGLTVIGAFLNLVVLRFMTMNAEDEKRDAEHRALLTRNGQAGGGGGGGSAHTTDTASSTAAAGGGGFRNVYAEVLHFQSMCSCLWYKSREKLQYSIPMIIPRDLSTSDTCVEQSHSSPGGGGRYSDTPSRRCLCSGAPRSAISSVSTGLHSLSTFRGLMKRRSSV
hERG protect: hERG rescue from dofetilide block, primary screen, cell-based, CHO-hERG, FluxOR thallium flux, dofetilide IC70; Voltage-gated inwardly rectifying potassium channel KCNH2 (Homo sapiens), Q12809; dofetilide IC70 present; activation (rescue from dofetilide block), less the hit threshold, % at 10 µM; hit rate 0.51% among 310,000; AID 1511, 2009;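 active = activation above the mean of controls blocked by dofetilide plus 5 SD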;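 also: thallium influx through hERG after potassium depolarization seen as dye fluorescence rise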
KCNQ1 act: potentiators or activators of KCNQ1 channel, primary screen, cell-based, thallium flux, high-throughput; CHO-K1 KCNQ1, thallium flux FluxOR fluorescence; active compounds read high; B-score at 10 µM; hit rate 0.35% among 310,000; AID 2648, 2010;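 active = fluorescence ratio B-score, a plate-corrected score, at least three library SD, with initial intensity B-score within 5 SD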
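Assay system: stable KCNQ1 CHO-K1 line; medium: assay buffer, equal DMSO in all wells; timing: 90 min dye loading and 20 min compound exposure, both at room temperature; technique: kinetic FluxOR thallium fluorescence, 10-s 1-Hz baseline, 110-s post-stimulus read; read-out basis: B score of baseline-normalized fluorescence ratio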
KCNK9 inh: KCNK9 potassium channel inhibitors, primary screen, HEK293 cells, thallium flux | hit rate 1.2% among 310,000 | B-score at 10 µM | Potassium channel subfamily K member 9 (Homo sapiens), Q9NPC2 | AID 488922, 2010 | FluxOR thallium flux fluorescence; active compounds read low;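 active = ratio B-score over 3 SD below the library mean, with starting fluorescence within 5 SD of its mean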;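 also: negative B-score means less thallium flux so channel inhibition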
KCNQ1 block: inhibitors of human KCNQ1 channel, primary screen, cell-based, thallium flux, high-throughput | Potassium voltage-gated channel subfamily KQT member 1 (Homo sapiens), P51787 | CHO-K1 KCNQ1, FluxOR thallium flux fluorescence; active compounds read high | B-score at 10 µM | hit rate 1.3% among 310,000 | AID 2642, 2010;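 active = compounds whose thallium flux B-score, printed positive for inhibition, exceeds three library SD while starting fluorescence stays within three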;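 also: channel opened by potassium depolarization with thallium stimulus after 20 min compound exposure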
Kir21 block: inhibitors of mouse Kir2.1 inward-rectifier potassium channel | hit rate 0.85% among 310,000 | HEK293-Kir2.1, FluxOR thallium flux fluorescence; active compounds read low | AID 1672, 2009 | Inward rectifier potassium channel 2 (Mus musculus), P35561 | B-score at 10 µM;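 active = fluorescence ratio B-score at or below minus 3 SD of library scores, with starting-brightness B-score within 2 SD, cut at about -4.2 in these data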;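 also: channel flux triggered by added potassium and thallium sulfate stimulus; B-score of peak minus minimum fluorescence over baseline after thallium stimulus; more negative B-score means stronger Kir2.1 block with less thallium influx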
Numbers stand for hits; 0 = inactive; - = no result given. In the library only some 3.7% were active in any assay of this set; here they are far more common.

SMILES | KCNK3 inh | hERG protect | KCNQ1 act | KCNK9 inh | KCNQ1 block | Kir21 block
CC12OC1C1(O)CCCC1=CC2=O (centres undefined) | - | 0 | 0 | 0 | 0 | 0
CCOc1ccc(NC(=O)c2ccc(N)cc2)cc1 | 0 | 0 | 11 | 0 | 0 | 0
COc1ccc(Cl)cc1NS(=O)(=O)c1ccc(OC)c(OC)c1 | 0 | 0 | 0 | 0 | 0 | -8.2
C#CCOc1ccc(Cl)cc1/C=N/O | 0 | 0 | 0 | 0 | 0 | 0
CCn1c(=O)c([N+](=O)[O-])c(NCCN(C)C)c2ccccc21 | 0 | 0 | 0 | 0 | 0 | 0
CC#CC[N+](C)(C)CCCCCCCCCCCC | 0 | 0 | 0 | 0 | 6 | -5
O=C(CSc1ccc2nnc(CCNC(=O)c3ccc(F)cc3)n2n1)NCc1ccco1 | 0 | 0 | 0 | 0 | 0 | 0
Cc1ccc(C(=O)C(C)OC(=O)Cc2n[nH]c(=O)c3ccccc23)cc1 (centres undefined) | 0 | 0 | 0 | 0 | 0 | 0
O=C(NCCCn1ccnc1)C(=O)NCC1OCCCN1S(=O)(=O)c1ccccc1 (centres undefined) | 0 | 0 | 0 | 0 | 0 | 0
CSCC[C@H](NC(=O)N1CCn2c1nc1ccccc12)C(=O)NCC1CCCO1 (some centres undefined) | 0 | 0 | 0 | 0 | 0 | 0
CCCCn1nnc(NC(=O)c2ccc(-c3ccccc3[N+](=O)[O-])o2)n1 | 0 | 0 | 0 | 0 | 0 | 0
Cc1cccc(CNc2ccc(S(=O)(=O)N3CCCCC3)cc2)c1 | -9.9 | - | - | - | - | -
CCOC(=O)c1sc(NC(=O)Nc2ccccc2)cc1C | 0 | 0 | 0 | 0 | 6 | 0
CC1(C)CC(NC(=O)C2CCC(=O)N(Cc3ccccc3F)C2)CC(C)(C)C1 (centres undefined) | 0 | 0 | 0 | 0 | 0 | 0
CCOC(=O)C(=CNc1cccnc1Oc1ccc(C)c2c1CCC2)C(=O)OCC | 0 | 0 | 0 | -7.2 | 0 | 0
O=C(COc1ccc([N+](=O)[O-])cc1)NCC(c1cccs1)N1CCOCC1 (centres undefined) | 0 | 0 | 0 | 0 | 0 | 0
Cc1ccccc1NC(=O)c1cc2c(C)nc3ccccc3c2o1 | 0 | 0 | 0 | 0 | 0 | 0
COc1ccc(NC(=O)C(=O)NNC(=O)c2cccs2)cc1 | 0 | 6.9 | 0 | 0 | 0 | 0
COc1ccc(C)cc1NC(=S)NNC(=O)c1c(Br)cnn1C | 0 | 7.0 | 0 | 0 | 0 | 0
COC(=O)c1cc(CSC(=N)N)ccc1OCCC(C)C | 0 | 0 | 0 | 0 | 0 | -9.47
CCCCn1c(NC(=O)c2ccc(Br)o2)c(S(=O)(=O)c2ccccc2)c2nc3ccccc3nc21 | 0 | 0 | 0 | 0 | 12 | 0
O=C1/C(=C/c2ccc(O)c([N+](=O)[O-])c2)SC(=S)N1Cc1ccccc1 | 0 | 0 | 0 | 0 | 8 | 0
Cc1cccc(C(=O)OCC(=O)c2ccc(CC(=O)N3CCOCC3)s2)c1C | 0 | - | - | - | - | -
O=C1NC(=NCc2ccccc2)NC1(c1ccccc1)c1ccccc1 | 0 | - | - | - | - | -
CN(CCOc1ccccc1)C(=O)C1CCN(C(=O)c2ccc(F)cc2)CC1 | 0 | 0 | 0 | 0 | 0 | 0
SMILES | KCNK3 inh | hERG protect | KCNQ1 act | KCNK9 inh | KCNQ1 block | Kir21 block
CCc1cccc(N(C(=O)c2csnn2)C(C(=O)NC2CCCCC2)c2cccnc2)c1 (centres undefined) | 0 | 0 | 0 | 0 | 0 | 0
O=C(Nc1ccccc1Sc1ccccc1)c1ccccc1 | 0 | 0 | 0 | -7.7 | 0 | 0
N#C/C(=C\c1ccc(Sc2ccccc2)o1)c1nc2ccccc2[nH]1 | 0 | 0 | 0 | 0 | 0 | 0
CC1(C)CC(=O)C2=C(C1)Nc1ccccc1S2 | 0 | 0 | 0 | 0 | 0 | 0
CC(OC(=O)c1ccc2c(c1)OCCO2)C(=O)c1ccccc1 (centres undefined) | 0 | 0 | 0 | 0 | 0 | 0
Cc1oc(-c2ccc(Cl)cc2)nc1CN1CCC(C(=O)NCCCN2CCOCC2)CC1 | 0 | 0 | 0 | 0 | 0 | -4.6
O=C(CCN1CCOCC1)Nc1ccccc1 | 0 | 5.1 | 0 | 0 | 0 | 0
CCn1c(=O)c(C(=O)NNS(=O)(=O)c2ccc(C)cc2)c(O)c2ccccc21 | 0 | 0 | 0 | 0 | 0 | 0
COc1cccc(/C=C/C(=O)OCC(=O)NCCCc2ccccc2)c1OC | 0 | - | - | - | - | -
COCc1c(C(=O)NCCOc2ccc(Cl)cc2)oc2ccccc12 | -8.89 | - | - | - | - | -
O=C(Nc1ccccc1)O[C@@H]1C[C@H]2CCCC(=O)N3CC[C@@H](C1)[C@@H]23 | 0 | - | - | - | - | -
COc1ccc(CCn2c(S)nc3ccccc3c2=O)cc1 | 0 | 0 | 8 | 0 | 0 | 0
COc1ccc(C=NNC(=O)c2ccccc2OCc2ccc(F)cc2)c(OC)c1 | -9.92 | - | - | - | - | -
CN(CC(=O)NC(=O)NC1CCCCC1)Cc1ccccc1 | 0 | - | - | - | - | -
COc1ccc(Sc2nnc(-c3ccccc3)cc2C#N)cc1 | 0 | 0 | 0 | 0 | 0 | 0
COc1ccc(CN2C(=O)c3ccccc3C2=O)cc1 | 0 | 0 | 0 | 0 | 0 | 0
CCC(Oc1ccc(Br)cc1)C(=O)N1CCN(c2ncccn2)CC1 (centres undefined) | 0 | 0 | 0 | 0 | 0 | 0
COC(=O)C1=C(C)N(Cc2ccc(C)cc2)C(=O)/C1=C\c1cc(OC)c(OC)c(OC)c1 | 0 | 0 | 0 | -6.6 | 0 | 0
CCC/C=N/NC(=O)c1[nH]c2c([N+](=O)[O-])cccc2c1C | 0 | 0 | 16 | 0 | 0 | 0
O=C(Nc1cc(Cl)ccc1Oc1ccccc1)c1ccccc1F | 0 | 0 | 0 | 0 | 6 | 0
COc1ccc(/C=C(/C(=O)Nc2ccccc2C(=O)NC(C)C)c2ccccc2)cc1 | 0 | 0 | 0 | 0 | 6 | 0
N#CC1=C(N)C(C#N)(C#N)[C@H](c2ccoc2)[C@H]2CN(Cc3ccccc3)CC=C12 | 0 | 0 | 0 | -8.8 | 0 | 0
Oc1ccc(Br)cc1-c1n[nH]c(=S)n1Cc1ccccc1 | 0 | 5.9 | 11 | 0 | 0 | 0
Cn1c2ccccc2c(=O)c2ccc(C#Cc3ccc(N)cc3)cc21 | 0 | 0 | 0 | -7.3 | 0 | 0
CC(=O)c1cccc(NC(=O)C2=CN3CCS(=O)(=O)N=C3C=C2)c1 | 0 | - | - | - | - | -
Cc1nc2ccc(S(=O)(=O)Nc3cc(-c4nc5cccnc5s4)ccc3C)cc2s1 | 0 | 0 | 0 | 0 | 0 | 0

Screens deposited in PubChem by Johns Hopkins Ion Channel Center.
